Data from ChEMBL document CHEMBL1152836, “10H-Phenothiazines: a new class of enzyme inhibitors for inflammatory diseases” (Eur J Med Chem, 2009).
pIC50: −log10 of the molar value.

Experiments:
[1] = Inhibition of phosphodiesterase assessed as production of inorganic phosphate
In short: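 Activity measured as inorganic phosphate released with 5'-nucleotidase present in excess. IC50 is the substrate concentration giving 50% inhibition of enzyme activity. Values are the average of three independent experiments (n = 3).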

[2] = Inhibition of prostaglandin synthetase
In short: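 Isolated soya bean lipoxygenase was the enzyme source. Arachidonic acid metabolites (prostaglandin E, leukotrienes) were analysed by reverse-phase ODS-18 HPLC with acetonitrile:water 70:30 mobile phase, detection at 280 nm. IC50 is the substrate concentration giving 50% inhibition. Values are the average of three independent experiments (n = 3).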

[3] = target: Glutathione hydrolase 1 proenzyme (Homo sapiens, UniProt P19440); assay: Inhibition of gamma-glutamyltranspeptidase by colorimetric assay
In short: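 Colorimetric read-out at 405 nm by a standard procedure. IC50 is the substrate concentration giving 50% inhibition of enzyme activity. Values are the average of three independent experiments (n = 3).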

[4] = Inhibition of superoxide dismutase assessed as inhibition of superoxide generation by spectrophotometry
In short: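 Superoxide generation measured in a cell-membrane-free system by spectrophotometry at 340 nm. IC50 is the substrate concentration giving 50% inhibition of enzyme activity. Values are the average of three independent experiments (n = 3).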

Chain of Glutathione hydrolase 1 proenzyme (P19440 1-380 limits assumed): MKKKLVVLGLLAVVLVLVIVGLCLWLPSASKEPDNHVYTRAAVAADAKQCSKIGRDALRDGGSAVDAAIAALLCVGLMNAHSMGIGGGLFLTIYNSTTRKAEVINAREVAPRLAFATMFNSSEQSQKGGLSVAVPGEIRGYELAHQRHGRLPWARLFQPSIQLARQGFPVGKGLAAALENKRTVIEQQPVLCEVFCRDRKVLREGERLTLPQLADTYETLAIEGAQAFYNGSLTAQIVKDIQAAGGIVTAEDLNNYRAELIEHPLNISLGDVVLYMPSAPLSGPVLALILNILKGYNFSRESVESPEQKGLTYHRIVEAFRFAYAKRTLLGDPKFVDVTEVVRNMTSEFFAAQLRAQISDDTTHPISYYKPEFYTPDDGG
Chain of Glutathione hydrolase 1 proenzyme (P19440 381-569 limits assumed): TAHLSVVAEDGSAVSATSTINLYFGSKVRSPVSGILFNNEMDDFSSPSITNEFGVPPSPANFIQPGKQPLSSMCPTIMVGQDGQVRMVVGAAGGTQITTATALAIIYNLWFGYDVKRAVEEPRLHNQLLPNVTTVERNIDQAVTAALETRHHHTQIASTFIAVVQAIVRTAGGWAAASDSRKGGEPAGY

| SMILES | pIC50 [1] | pIC50 [2] | pIC50 [3] | pIC50 [4] |
| --- | --- | --- | --- | --- |
| CNC(=O)c1c(C)c2c(c(C(=O)NC)c1-c1ccccc1C)Nc1ccccc1S2 | 4.74 | 4.68 | 4.60 | 4.74 |
| CNC(=O)c1c(C)c2c(c(C(=O)NC)c1-c1ccc(Cl)cc1)Nc1ccccc1S2 | 4.74 | 4.64 | 4.70 | 4.74 |
| CNC(=O)c1c(C)c2c(c(C(=O)NC)c1-c1ccccc1)Nc1ccccc1S2 | – | 4.74 | 4.70 | 4.85 |
| CNC(=O)c1c(C)c2c(c(C(=O)NC)c1-c1ccccc1OC)Nc1ccccc1S2 | 4.60 | 4.66 | 4.55 | < 4.52 |
| CNC(=O)c1c(C)c2c(c(C(=O)NC)c1-c1ccc(OC)cc1)Nc1ccccc1S2 | 4.66 | 4.74 | 4.68 | 4.72 |
| CNC(=O)c1c(C)c2c(c(C(=O)NC)c1-c1ccc3c(c1)OCO3)Nc1ccccc1S2 | 4.70 | 4.62 | 4.74 | 4.70 |
| CNC(=O)c1c(C)c2c(c(C(=O)NC)c1-c1ccccc1Cl)Nc1ccccc1S2 | 4.82 | 4.82 | 4.74 | 4.70 |
| CC(=O)Oc1ccccc1C(=O)O [ASPIRIN] | 4.66 | 4.62 | 4.44 | 4.55 |

Next, values leading:

| pIC50 [1] | pIC50 [2] | pIC50 [3] | pIC50 [4] | SMILES |
| --- | --- | --- | --- | --- |
| 4.80 | 4.74 | 4.70 | 4.82 | CNC(=O)C1=C(C)C2=C(Nc3ccccc3S2)C(C(=O)NC)C1c1ccccc1 (stereo not drawn) |
| 4.59 | 4.55 | < 4.46 | 4.51 | CNC(=O)C1=C(C)C2=C(Nc3ccccc3S2)C(C(=O)NC)C1c1ccc(Cl)cc1 (stereo not drawn) |
| 4.74 | 4.68 | 4.66 | 4.77 | CNC(=O)C1=C(C)C2=C(Nc3ccccc3S2)C(C(=O)NC)C1c1ccccc1C (stereo not drawn) |
| < 4.52 | 4.70 | < 4.52 | < 4.52 | CNC(=O)C1=C(C)C2=C(Nc3ccccc3S2)C(C(=O)NC)C1c1ccccc1OC (stereo not drawn) |
| < 4.52 | 4.55 | < 4.52 | < 4.52 | CNC(=O)C1=C(C)C2=C(Nc3ccccc3S2)C(C(=O)NC)C1c1ccc2c(c1)OCO2 (stereo not drawn) |
| < 4.52 | 4.55 | 4.44 | 4.49 | CNC(=O)C1=C(C)C2=C(Nc3ccccc3S2)C(C(=O)NC)C1c1ccc([N+](=O)[O-])cc1 (stereo not drawn) |
| 4.68 | 4.70 | 4.60 | 4.74 | CNC(=O)C1=C(C)C2=C(Nc3ccccc3S2)C(C(=O)NC)C1c1ccc(OC)cc1 (stereo not drawn) |
| 4.89 | 4.80 | 4.72 | 4.74 | CNC(=O)C1=C(C)C2=C(Nc3ccccc3S2)C(C(=O)NC)C1c1ccccc1Cl (stereo not drawn) |
